Data set [1] deals with T1, C-C chemokine receptor type 4 (Homo sapiens, UniProt P51679).
T1 sequence (P51679 whole entry): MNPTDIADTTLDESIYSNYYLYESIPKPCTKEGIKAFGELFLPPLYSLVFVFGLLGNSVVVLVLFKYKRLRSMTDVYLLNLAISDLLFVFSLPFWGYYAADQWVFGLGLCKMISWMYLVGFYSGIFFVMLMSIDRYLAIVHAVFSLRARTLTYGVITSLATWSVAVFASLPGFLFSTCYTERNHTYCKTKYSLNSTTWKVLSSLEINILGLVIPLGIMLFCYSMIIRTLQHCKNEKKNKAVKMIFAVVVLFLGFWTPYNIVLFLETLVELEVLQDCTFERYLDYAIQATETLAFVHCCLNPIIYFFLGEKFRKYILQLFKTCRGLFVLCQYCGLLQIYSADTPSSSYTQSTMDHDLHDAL
In words: Displacement of [125I]TARC from CCR4 expressed in human CEM cell line. It counts as cell-based, CCRF-CEM. The essentials: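 CEM cells at 5 · 10^6/mL in RPMI-1640 with 0.5% BSA, incubated with compound (diluted in DMSO) and [125I]TARC diluted to 100 pM in buffer, 2 h at room temperature. Bound ligand collected by filtration through GF/B filters and counted by scintillation. Values are means of three experiments (standard deviation ±30%).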
In general terms: Loss of bound radioactivity is the signal in a displacement assay; it reports binding, not function.

For data set [2], the target named is T1, C-C chemokine receptor type 4. In words: Displacement of [125I]MDC from CCR4 expressed in human CEM cell line. It counts as cell-based, CCRF-CEM.
Data set [3] can be described thus: Clearance in rat at 0.5 mg/kg, iv. Further details: dose 0.5 mg/kg, route intravenous. Type of data set: ADME, organism-based. Particulars: in vivo.
A short description of data set [4]: Terminal half life in rat at 0.5 mg/kg, iv. Type of data set: ADME, organism-based. Further details: dose 0.5 mg/kg, route intravenous. The note with it: in vivo.
A short description of data set [5]: Oral bioavailability in rat at 2 mg/kg, po. Type of data set: ADME, organism-based. Particulars: in vivo. A digest of the protocol:
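Rats dosed by oral gavage at 2 mg/kg; oral bioavailability determined.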

Each structure is given as a SMILES string. A value given as a limit tells only on which side of the number the result lay.

Here are results for 32 compounds from ChEMBL document CHEMBL1147007, “Optimization of 2-aminothiazole derivatives as CCR4 antagonists” (Bioorg Med Chem Lett, 2006).

In the case of `NCc1csc(Nc2cccc3ccccc23)n1`, the IC50 (usually the concentration needed to halve the response being measured) in data set [1] is over 25000 nM.

As to `Cn1ccc2c(Nc3nc(C(C)(C)C)cs3)cccc21`, in data set [1], the IC50 came to 37 nM.

Consider `CC(C)(C)c1ccc(-c2csc(Nc3cccc4ccccc34)n2)cc1`, for which, in data set [1], the IC50 stood at 900 nM. This IC50 lies about 24-fold higher than the previous one.

`CC(C)c1csc(Cc2cccc3ccccc23)n1` yielded an IC50 in data set [1] of over 25000 nM.

As for `CC(C)(C)c1csc(Nc2cccc3cccnc23)n1`, the IC50 in data set [1] is over 25000 nM.

For `CC(C)(C)c1csc(Nc2ccccc2)n1`, the IC50 in data set [1] was 4500 nM.

In turn, `CC(C)c1ccccc1Nc1nc(C(C)(C)C)cs1` returned a half-inhibitory concentration (IC50) in data set [1] of 440 nM.

On to `Cc1cccc(Nc2nc(C(C)(C)C)cs2)c1C`, for which the IC50 in data set [1] was determined as 260 nM.

Consider `CC(C)(C)c1coc(Nc2cccc3ccccc23)n1`, for which the IC50 in data set [1] turned out to be 80 nM.

For the compound `Cc1cccc(Nc2cc(CN(Cc3ccccc3C(F)(F)F)CC3CCCCC3)no2)c1C`, the IC50 in data set [1] came out at 12100 nM.

In the case of `CCNCc1csc(Nc2cccc3ccccc23)n1`, in data set [1], the IC50 was determined as 1000 nM.

On to `CC(C)CN(Cc1csc(Nc2cccc3ccccc23)n1)CC(C)C`, for which the IC50 in data set [1] stood at 45 nM.

In data set [1], `CC(C)(C)c1csc(Nc2cccc3[nH]ccc23)n1` came in with an IC50 of 490 nM.

In data set [1], `CC(C)c1csc(Nc2cccc3ccccc23)n1` gave an IC50 of 170 nM.

On to `c1ccc2c(Nc3nc(CN(CC4CCCCC4)CC4CCCCC4)cs3)cccc2c1`, for which the IC50 is 31 nM in data set [2] and 18 nM in data set [1]. Besides, the clearance (as a rule, the volume of plasma or blood freed of the substance per unit of time) in data set [3] is 17.8 mL/min/kg. Besides, the half-life (usually the time needed for the level to fall by half in the phase considered) in data set [4] is 3.6 h. For the same compound, the bioavailability (in general, the share of a dose that reaches the circulation, judged against a reference dose that is usually intravenous) in data set [5] is 63%.

In turn, `Cc1cccc(Nc2cccc(CN(Cc3ccccc3C(F)(F)F)CC3CCCCC3)n2)c1C` showed a half-inhibitory concentration (IC50) in data set [1] of 340 nM.

Consider `Cc1csc(N(C)c2cccc3ccccc23)n1`, for which the IC50 in data set [1] was over 25000 nM.

For the compound `CC(C)(C)c1csc(Nc2cccc3ncccc23)n1`, the IC50 in data set [1] was determined as 300 nM.

The compound `Cc1cccc(Nc2cc(CN(Cc3ccccc3C(F)(F)F)CC3CCCCC3)n[nH]2)c1C` had an IC50 in data set [1] of over 25000 nM.

`CC(C)(C)c1csc(Nc2cccc3c2CCCC3)n1` gave an IC50 in data set [1] of 210 nM.

In data set [1], `c1ccc(-c2csc(Nc3cccc4ccccc34)n2)cc1` registered an IC50 of 5500 nM.

In turn, `CCn1ccc2c(Nc3nc(C(C)(C)C)cs3)cccc21` yielded an IC50 in data set [1] of 210 nM. This IC50 is about 26-fold lower than that of the compound before.

In data set [1], `CC(C)(C)c1ccnc(Nc2cccc3ccccc23)n1` registered an IC50 of over 25000 nM.

As to `FC(F)(F)c1ccccc1CN(Cc1csc(Nc2cccc3ccccc23)n1)CC1CCCCC1`, the IC50 in data set [1] was determined as 14 nM.

`CC(C)(C)c1csc(Nc2cccc3cnccc23)n1` yielded an IC50 in data set [1] of 1500 nM.

`CC(C)(C)c1csc(Nc2cccc3ccccc23)n1` came in with a 50% inhibitory concentration (IC50) in data set [1] of 80 nM.

In turn, `Cc1cccc(Nc2cc(CN(Cc3ccccc3C(F)(F)F)CC3CCCCC3)nn2C)c1C` yielded an IC50 in data set [1] of 370 nM.

For the compound `Cc1ccccc1Nc1nc(C(C)(C)C)cs1`, the IC50 in data set [1] was 900 nM.

In the case of `Cc1csc(Nc2cccc3ccccc23)n1`, the half-inhibitory concentration (IC50) was 3000 nM in data set [2] and 1700 nM in data set [1]. In data set [3], this compound gave a clearance of 70 mL/min/kg. In data set [4], this compound gave a half-life of 0.4 h. Besides, in data set [5], the bioavailability is 2%.

In data set [1], `CC(C)(C)Cc1csc(Nc2cccc3ccccc23)n1` had an IC50 of 220 nM. This lies in the sub-micromolar range.

On to `Cc1cccc(Nc2nc(C(C)(C)C)cs2)c1`, for which the IC50 in data set [1] was found to be 2000 nM.

Take `CCN(CC)Cc1csc(Nc2cccc3ccccc23)n1`: in data set [1], the half-maximal inhibitory concentration (IC50) was 800 nM.
